In ChEMBL document CHEMBL1133640, “Structure-activity studies including a Psi(CH(2)-NH) scan of peptide YY (PYY) active site, PYY(22-36), for interaction with rat intestinal PYY receptors: development of analogues with potent in vivo activity in the intestine” (J Med Chem, 2000):
Where a SMILES comes first, the peptide text is derived from it. [ ]: non-standard residue; d: D form. Bip = N[C@@H](Cc1ccc(-c2ccccc2)cc1)C(=O)O

Assays:
[1] = biological target: Neuropeptide Y receptor type 1 (Homo sapiens, UniProt P25929); test: Affinity against Neuropeptide Y receptor Y1 in SK-N-MC cell line; format: cell-based
[2] = biological target: T1, Neuropeptide Y receptor type 2 (Homo sapiens, UniProt P49146); test: Affinity against Neuropeptide Y receptor Y2 in SK-N-BE2 cell line
T1 sequence (P49146 whole entry): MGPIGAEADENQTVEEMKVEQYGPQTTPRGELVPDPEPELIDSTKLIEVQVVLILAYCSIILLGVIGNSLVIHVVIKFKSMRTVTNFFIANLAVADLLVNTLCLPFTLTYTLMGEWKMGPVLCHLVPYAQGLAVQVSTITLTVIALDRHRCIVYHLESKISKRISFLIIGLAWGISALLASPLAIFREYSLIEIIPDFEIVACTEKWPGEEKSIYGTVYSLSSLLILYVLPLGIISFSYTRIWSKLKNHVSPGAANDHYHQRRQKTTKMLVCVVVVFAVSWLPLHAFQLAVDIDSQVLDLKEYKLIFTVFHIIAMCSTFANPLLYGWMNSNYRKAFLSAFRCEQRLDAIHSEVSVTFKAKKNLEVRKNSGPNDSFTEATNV

[3] = biological target: Neuropeptide Y receptor type 2 (Rattus norvegicus, UniProt Q9ERC0); test: Tested for the affinity for intestinal PYY from rat jejunum by using short circuit current (SCC) method.
[4] = species on record: Canis familiaris; test: Peak proabsorptive effects of intralbuminal Infusion on absorption of water in the ileum of awake dogs bearing ileal and/or Colonic Thiry-Vella Fistulasa; format: functional, organism-based; conditions: Canis lupus familiaris
[5] = species on record: Canis familiaris; test: Peak proabsorptive effects of intralbuminal Infusion on absorption of Cl- in the colon of awake dogs bearing ileal and/or Colonic Thiry-Vella Fistulasa; format: functional, organism-based; conditions: Canis lupus familiaris
[6] = species on record: Canis familiaris; test: Peak proabsorptive effects of intralbuminal Infusion on absorption of Cl- in the ileum of awake dogs bearing ileal and/or Colonic Thiry-Vella Fistulasa; format: functional, organism-based; conditions: Canis lupus familiaris
[7] = species on record: Canis familiaris; test: Peak proabsorptive effects of intralbuminal Infusion on absorption of Na+ in the colon of awake dogs bearing ileal and/or Colonic Thiry-Vella Fistulasa; format: functional, organism-based; conditions: Canis lupus familiaris
[8] = species on record: Canis familiaris; test: Peak proabsorptive effects of intralbuminal Infusion on absorption of Na+ in the ileum of awake dogs bearing ileal and/or Colonic Thiry-Vella Fistulasa; format: functional, organism-based; conditions: Canis lupus familiaris
[9] = species on record: Canis familiaris; test: Peak proabsorptive effects of intralbuminal Infusion on absorption of water in the colon of awake dogs bearing ileal and/or Colonic Thiry-Vella Fistulasa; format: functional, organism-based; conditions: Canis lupus familiaris
[10] = system: Rattus norvegicus; test: Tested for in vivo antisecretory potency for inhibiting VIP-induced (30 micro g/kg/h) secretion in isolated jejunum in anesthetized rats.(95% CL); format: functional; conditions: read-out: ID50 (the source's name)
Outline: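 Rats anesthetized, saphenous vein cannulated. Isolated jejunal loop instilled with 2000 μL fluid. At the end the loop is excised, measured and weighed before and after emptying. Net water flux (μL/cm/30 min) = (F-E)2000/L; negative means absorption. 6-8 animals per dose.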

Sequence of Neuropeptide Y receptor type 1 (P25929 whole entry): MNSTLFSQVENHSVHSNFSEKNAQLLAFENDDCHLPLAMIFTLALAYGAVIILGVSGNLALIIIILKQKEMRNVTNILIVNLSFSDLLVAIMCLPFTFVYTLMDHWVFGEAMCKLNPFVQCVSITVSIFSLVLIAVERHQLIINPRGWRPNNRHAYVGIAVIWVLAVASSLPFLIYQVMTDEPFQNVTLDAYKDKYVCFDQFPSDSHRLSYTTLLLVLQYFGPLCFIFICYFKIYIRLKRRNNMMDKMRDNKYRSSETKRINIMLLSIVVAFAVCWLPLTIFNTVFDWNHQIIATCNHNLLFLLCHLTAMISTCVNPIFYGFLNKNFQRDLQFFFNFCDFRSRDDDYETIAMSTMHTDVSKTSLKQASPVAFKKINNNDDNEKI
Sequence of Neuropeptide Y receptor type 2 (Rattus norvegicus, UniProt Q9ERC0) (Q9ERC0 whole entry, the tested form may be a part): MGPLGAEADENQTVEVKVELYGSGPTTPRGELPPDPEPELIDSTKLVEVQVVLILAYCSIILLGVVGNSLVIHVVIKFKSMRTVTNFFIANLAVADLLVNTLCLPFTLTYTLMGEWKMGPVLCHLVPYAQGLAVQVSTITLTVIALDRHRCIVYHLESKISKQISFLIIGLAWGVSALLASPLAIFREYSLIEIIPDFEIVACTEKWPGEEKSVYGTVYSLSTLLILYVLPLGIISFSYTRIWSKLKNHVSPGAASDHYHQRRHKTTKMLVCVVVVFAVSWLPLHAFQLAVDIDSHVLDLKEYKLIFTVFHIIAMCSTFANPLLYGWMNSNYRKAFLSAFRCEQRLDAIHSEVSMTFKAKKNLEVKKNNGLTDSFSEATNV

IC50 [1] [nM] | IC50 [2] [nM] | IC50 [3] [nM] | Molecule | Absorption [4] [µL/min] | Absorption (u equiv min-1) [5] | Absorption (u equiv min-1) [6] | Absorption (u equiv min-1) [7] | Absorption (u equiv min-1) [8] | Absorption [9] [µL/min] | ED50 [10] [µmol/kg]
279 | 14.2 | 2.42 | CC(=O)N[C@@H](C)C(=O)N[C@@H](CO)C(=O)N[C@@H](CC(C)C)C(=O)N[C@@H](CCCN=C(N)N)C(=O)N[C@@H](Cc1c[nH]cn1)C(=O)N[C@@H](Cc1ccc(-c2ccccc2)cc1)C(=O)N[C@@H](CC(C)C)C(=O)N[C@@H](CC(N)=O)C(=O)N[C@@H](CC(C)C)C(=O)N[C@H](C(=O)N[C@H](C(=O)N[C@@H](CCCN=C(N)N)C(=O)N[C@@H](CCC(N)=O)C(=O)N[C@@H](CCCN=C(N)N)C(=O)N[C@@H](Cc1ccc(O)cc1)C(N)=O)[C@@H](C)O)C(C)C (Ac-ASLRH[Bip]LNLVTRQRY-NH2) | – | – | – | – | – | – | –
– | – | – | Ac-ASLRHWLNLVTRQRY-NH2 [listing 1 of 2 here] | 725 | 77 | 101 | 78 | 120 | 503 | 3.33e-05
77 | 2.09 | 3.2 | Ac-ASLRHWLNLVTRQRY-NH2 [listing 2 of 2 here] | – | – | – | – | – | – | –
762 | 158 | 100 | Ac-ASLRHYLWLVTRQRY-NH2 | – | – | – | – | – | – | –
398 | 2.08 | 0.6 | Ac-ASLRHYWNLVTRQRY-NH2 | – | – | – | – | – | – | –
